pIC50: −log10 of the molar value. Calls of active or inactive are those of the source. No cut-off for these calls is given here.
Legend:
Cavia porcellus [1] = species: Cavia porcellus; assay: Inhibitory potency against leukotriene C4 (LTC) induced bronchoconstriction in guinea pigs.; type: functional, organism-based
Procedure, shortened: (§1)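 Anesthetized male guinea pigs were pretreated with propranolol 0.1 mg/kg i.v. and monitored by tracheal pressure. Maximally constrictory i.v. challenges were LTC 50 μg/kg, LTD 50 μg/kg, LTE 25 μg/kg, PAF 10 μg/kg and histamine 50 μg/kg. Dosing, group sizes and % inhibition calculation were otherwise as for the LTE protocol.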

Cavia porcellus [2] = species: Cavia porcellus; assay: Inhibitory potency against platelet activating factor (PAF) induced bronchoconstriction in guinea pigs.; type: functional, organism-based; procedure, shortened: as §1
Cavia porcellus [3] = species: Cavia porcellus; assay: Inhibitory potency against histamine induced bronchoconstriction in guinea pigs.; type: functional, organism-based; procedure, shortened: as §1
Cavia porcellus [4] = species: Cavia porcellus; assay: Inhibitory potency against leukotriene E4 (LTE) induced bronchoconstriction in guinea pigs.; type: functional, organism-based; procedure, shortened: as §1
Cavia porcellus [5] = species: Cavia porcellus; assay: Inhibitory potency against leukotriene D4 (LTD) induced bronchoconstriction in guinea pigs.; type: functional, organism-based; procedure, shortened: as §1
Cavia porcellus [6] = assay: In vivo inhibition of leukotriene-induced bronchoconstriction in guinea pigs following 10 mg/kg i.v. administration.; type: functional; conditions: route intravenous
Procedure, shortened: (§2)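 Male Hartley guinea pigs (400–600 g) were anesthetized with urethane 2 g/kg i.p. and given propranolol 0.1 mg/kg i.v. 5 min before challenge. After succinylcholine 1.2 mg/kg i.v., animals were ventilated at 40 breaths/min with 4.0 cm3 stroke volume. Drug (10 mg/kg) or vehicle went via jugular cannula 30 s before LTE 25 μg/kg i.v. Tracheal pressure change gave % inhibition (3 control, 5 treated).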

Cavia porcellus [7] = assay: In vivo inhibition of leukotriene-induced bronchoconstriction in guinea pigs, was determined, by administering compound by aerosol route, after 77 min; type: functional, organism-based
Procedure, shortened: (§3)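 Duration of aerosol protection was measured in anesthetized, propranolol-pretreated male guinea pigs. Each inhaled a 1% neutralized aqueous drug solution by ultrasonic nebulizer for 5 min. LTE i.v. challenge followed after 30 s or 5, 10, 30, 60 or 90 min. Tracheal pressure change gave % inhibition (3 control, 5 treated). Duration is the time at which inhibition fell to 40%.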

Cavia porcellus [8] = assay: In vivo inhibition of leukotriene-induced bronchoconstriction in guinea pigs, was determined, by administering compound by aerosol route, after 55 min; type: functional, organism-based; procedure, shortened: as §3
[9] = target: Cysteinyl leukotriene receptor (Cavia porcellus); assay: In vitro inhibition of SRS-A-induced contractions in guinea pig ileum
Cavia porcellus [10] = assay: In vivo inhibition of leukotriene-induced bronchoconstriction in guinea pigs, was determined, by administering compound by aerosol route, after 37 min; type: functional, organism-based; procedure, shortened: as §3
Cavia porcellus [11] = assay: In vivo inhibition of leukotriene-induced bronchoconstriction in guinea pigs, was determined, by administering compound by aerosol route, after 14 min; type: functional, organism-based; procedure, shortened: as §3
Cavia porcellus [12] = assay: In vivo inhibition of leukotriene-induced bronchoconstriction in guinea pigs, was determined, by administering compound by aerosol route, after 9 min; type: functional, organism-based; procedure, shortened: as §3
Cavia porcellus [13] = assay: In vivo inhibition of leukotriene-induced bronchoconstriction in guinea pigs, was determined, by administering compound by aerosol route, after 7 min; type: functional, organism-based; procedure, shortened: as §3
Cavia porcellus [14] = assay: In vivo inhibition of leukotriene-induced bronchoconstriction in guinea pigs, was determined, by administering compound by aerosol route, after 22 min; type: functional, organism-based; procedure, shortened: as §3
Cavia porcellus [15] = assay: In vivo inhibition of leukotriene-induced bronchoconstriction in guinea pigs, was determined, by administering compound by aerosol route, after 17 min; type: functional, organism-based; procedure, shortened: as §3
Cavia porcellus [16] = species: Cavia porcellus; assay: In vitro inhibition of SRS-A-induced contractions in guinea pig ileum; type: functional
Cavia porcellus [17] = assay: In vivo inhibition of leukotriene-induced bronchoconstriction in guinea pigs, was determined, by administering compound by aerosol route; type: functional, organism-based
Procedure, shortened: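 Urethane-anesthetized male guinea pigs were given propranolol 0.1 mg/kg i.v. 5 min before aerosol. Spontaneously breathing animals inhaled an NaOH-neutralized aqueous drug solution (varied % w/v) or distilled water for 5 min from an ultrasonic nebulizer, then were challenged with i.v. LTE. Tracheal pressure change was compared across 3 control and 5 treated animals. IC50 came from log concentration–response regression over ≥3 concentrations in the 10–90% range.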

Cavia porcellus [18] = assay: In vivo inhibition of leukotriene-induced bronchoconstriction in guinea pigs, was determined, by administering compound by aerosol route, after 45 min; type: functional, organism-based; procedure, shortened: as §3
Cavia porcellus [19] = assay: In vivo inhibition of leukotriene-induced bronchoconstriction in guinea pigs, was determined, by administering compound by aerosol route, after 49 min; type: functional, organism-based; procedure, shortened: as §3
Cavia porcellus [20] = assay: In vivo inhibition of leukotriene-induced bronchoconstriction in guinea pigs, was determined, by administering 10 mg/kg of compound intravenously.;This compound caused bronchoconstriction; bc = Compound caused bronchoconstriction; type: functional, organism-based; design: dose 10 mg/kg; procedure, shortened: as §2
Cavia porcellus [21] = assay: In vivo inhibition of leukotriene-induced bronchoconstriction in guinea pigs, was determined, by administering compound by aerosol route, after 42 min; type: functional, organism-based; procedure, shortened: as §3
Cavia porcellus [22] = assay: In vivo inhibition of leukotriene-induced bronchoconstriction in guinea pigs, was determined, by administering compound by aerosol route, after 15 min; type: functional, organism-based; procedure, shortened: as §3
Cavia porcellus [23] = assay: In vivo inhibition of leukotriene-induced bronchoconstriction in guinea pigs, was determined, by administering 10 mg/kg of compound intravenously.; type: functional; conditions: route intravenous; procedure, shortened: as §2
Cavia porcellus [24] = assay: In vivo inhibition of leukotriene-induced bronchoconstriction in guinea pigs, was determined, by administering compound by aerosol route, after 46 min; type: functional, organism-based; procedure, shortened: as §3
Cavia porcellus [25] = assay: In vivo inhibition of leukotriene-induced bronchoconstriction in guinea pigs, was determined, by administering compound by aerosol route, after 30 min; type: functional, organism-based; procedure, shortened: as §3
Cavia porcellus [26] = species: Cavia porcellus; assay: Inhibitory potency against leukotriene D4 (LTD) induced bronchoconstriction in guinea pigs; type: functional, organism-based; procedure, shortened: as §1
Cavia porcellus [27] = assay: In vivo inhibition of leukotriene-induced bronchoconstriction in guinea pigs, was determined, by administering compound by aerosol route, after 73 min; type: functional, organism-based; procedure, shortened: as §3
Cavia porcellus [28] = species: Cavia porcellus; assay: Inhibitory potency against leukotriene C4 (LTC) induced bronchoconstriction in guinea pigs; type: functional, organism-based; procedure, shortened: as §1
Cavia porcellus [29] = assay: In vivo inhibition of leukotriene-induced bronchoconstriction in guinea pigs, was determined, by administering compound by aerosol route, after 90 min; type: functional, organism-based; procedure, shortened: as §3
Cavia porcellus [30] = assay: In vivo inhibition of leukotriene-induced bronchoconstriction in guinea pigs, was determined, by administering compound by aerosol route, after 25 min; type: functional, organism-based; procedure, shortened: as §3

SMILES	IC50 (Cavia porcellus [2])	IC50 (Cavia porcellus [3])	IC50 (Cavia porcellus [4])	inhibition in vivo at 10 mg/kg (Cavia porcellus [6])	IC50 [9]	other results
CCCc1c(OCC(O)COc2ccc3c(=O)cc(C(=O)O)oc3c2CCC)ccc(C(C)=O)c1O (configuration not stated) [FPL-55712]	> 1 % conc	> 1 % conc	0.79 % conc	98%	–	IC50 (Cavia porcellus [1]): > 3 % conc; IC50 (Cavia porcellus [5]): 0.5 % conc; IC50 (Cavia porcellus [7]): 0.79 % conc
CCCc1c(OCCCCCOc2c(C(C)=O)ccc(OCC(=O)O)c2CCC)ccc(C(C)=O)c1O	1 % conc	> 1 % conc	0.02 % conc	73%	100 nM	IC50 (Cavia porcellus [1]): 0.11 % conc; IC50 (Cavia porcellus [8]): 0.02 % conc; IC50 (Cavia porcellus [5]): 0.13 % conc
CCCc1c(OCCCOCCCOc2c(C(C)=O)ccc(OCCCC(=O)O)c2CCC)ccc(C(C)=O)c1O	1 % conc	> 1 % conc	0.01 % conc	93%	200 nM	IC50 (Cavia porcellus [1]): 0.15 % conc; IC50 (Cavia porcellus [5]): 0.19 % conc; IC50 (Cavia porcellus [10]): 0.01 % conc
CCCc1c(OCCOCCOc2c(C(C)=O)ccc(OCC(=O)O)c2CCC)ccc(C(C)=O)c1O	–	–	–	86%	200 nM	IC50 (Cavia porcellus [11]): 0.02 % conc
CCCc1c(OCCCOc2ccc3ccc(OCCCC(=O)O)cc3c2C(C)=O)ccc(C(C)=O)c1O	–	–	–	93%	80 nM	IC50 (Cavia porcellus [12]): 0.61 % conc
CCCc1c(OCCCCCOc2ccc3ccc(OCC(=O)O)cc3c2C(C)=O)ccc(C(C)=O)c1O	–	–	–	60%	200 nM	IC50 (Cavia porcellus [13]): 0.14 % conc
CCCc1c(OCCCOc2c(C(C)=O)ccc(OCCCC(=O)O)c2CCC)ccc(C(C)=O)c1O	–	–	–	97%	200 nM	IC50 (Cavia porcellus [14]): 0.18 % conc
CCCc1c(OCCOCCOc2c(C(C)=O)ccc(OCCCC(=O)O)c2CCC)ccc(C(C)=O)c1O	–	–	–	91%	100 nM	IC50 (Cavia porcellus [15]): 0.22 % conc
CCCc1c(OCCOCCOCCOc2c(C(C)=O)ccc(OCCCC(=O)O)c2CCC)ccc(C(C)=O)c1O	–	–	–	57%	–	pIC50 (Cavia porcellus [16]): 6.30; IC50 (Cavia porcellus [17]): 1 % conc
CCCc1c(OCCCOc2c(C(C)=O)ccc(OCCCCCC(=O)O)c2CCC)ccc(C(C)=O)c1O	–	–	–	91%	1000 nM	IC50 (Cavia porcellus [8]): 0.02 % conc
CCCc1c(OCCCCOCCCCOc2c(C(C)=O)ccc(OCC(=O)O)c2CCC)ccc(C(C)=O)c1O	–	–	–	54%	500 nM	IC50 (Cavia porcellus [18]): 0.1 % conc
CCCc1c(OCCCOc2ccc3ccc(OCC(=O)O)cc3c2)ccc(C(C)=O)c1O	–	–	–	–	300 nM	IC50 (Cavia porcellus [19]): 0.46 % conc; inhibition (Cavia porcellus [20]): inactive
CCCc1c(OCCOCCOCCOc2c(C(C)=O)ccc(OCC(=O)O)c2CCC)ccc(C(C)=O)c1O	> 1 % conc	0.8 % conc	0.04 % conc	85%	–	pIC50 (Cavia porcellus [16]): 6.00; IC50 (Cavia porcellus [1]): 0.36 % conc; IC50 (Cavia porcellus [21]): 0.04 % conc; IC50 (Cavia porcellus [5]): 0.19 % conc
CCCc1c(OCCCOc2cccc(OCC(=O)O)c2)ccc(C(C)=O)c1O	–	–	–	64%	500 nM	IC50 (Cavia porcellus [22]): 0.07 % conc
CCCc1c(OCCCOc2ccc3ccc(OCCCC(=O)O)cc3c2)ccc(C(C)=O)c1O	–	–	–	–	5000 nM	inhibition in vivo at 10 mg/kg (Cavia porcellus [23]): 75%; IC50 (Cavia porcellus [17]): 1 % conc
CCCc1c(OCCCCCOc2c(C(C)=O)ccc(OCCCC(=O)O)c2CCC)ccc(C(C)=O)c1O	> 1 % conc	0.9 % conc	0.01 % conc	92%	1000 nM	IC50 (Cavia porcellus [1]): 0.16 % conc; IC50 (Cavia porcellus [24]): 0.01 % conc; IC50 (Cavia porcellus [5]): 0.57 % conc
CCCc1c(OCCCOCCCOc2c(C(C)=O)ccc(OCC(=O)O)c2CCC)ccc(C(C)=O)c1O	–	–	–	91%	400 nM	IC50 (Cavia porcellus [25]): 0.1 % conc
CCCc1c(OCCOCCOCCOCCOc2c(C(C)=O)ccc(OCC(=O)O)c2CCC)ccc(C(C)=O)c1O	> 1 % conc	0.8 % conc	0.04 % conc	90%	–	pIC50 (Cavia porcellus [16]): 6.52; IC50 (Cavia porcellus [26]): 0.18 % conc; IC50 (Cavia porcellus [27]): 0.04 % conc; IC50 (Cavia porcellus [28]): 1.3 % conc
CCCc1c(OCCCOc2c(C(C)=O)ccc(OCC(=O)O)c2CCC)ccc(C(C)=O)c1O	–	–	–	95%	2000 nM	IC50 (Cavia porcellus [29]): 0.07 % conc
CCCc1c(OCCCOc2ccc3ccc(OCC(=O)O)cc3c2C(C)=O)ccc(C(C)=O)c1O	> 1 % conc	> 1 % conc	0.02 % conc	90%	200 nM	IC50 (Cavia porcellus [1]): 0.22 % conc; IC50 (Cavia porcellus [5]): 0.32 % conc; IC50 (Cavia porcellus [30]): 0.02 % conc
CCCc1c(OCCOCCOc2c(C(C)=O)ccc(OCCCCCC(=O)O)c2CCC)ccc(C(C)=O)c1O	–	–	–	91%	200 nM	IC50 (Cavia porcellus [17]): 1 % conc

Reference: ChEMBL document CHEMBL1123665, “Substituted (aryloxy)alkanoic acids as antagonists of slow-reacting substance of anaphylaxis” (J Med Chem, 1987)
